Key:
[1] = molecular target: Ribosomal protein S6 kinase beta-1 (Homo sapiens) (UniProt P23443); assay: Inhibition of RPS6KB1 (unknown origin) at 1 uM relative to control
[2] = Intrinsic clearance in mouse liver microsomes; assay type: ADME, microsome; details: read-out: CLH
[3] = molecular target: Rho-associated protein kinase 2 (Homo sapiens) (UniProt O75116); assay: Inhibition of ROCK2 (unknown origin) at 1 uM relative to control
NCI-H1975 [4] = assay: In vivo anti tumor activity against human NCI-H1975 cells xenografted in nude C.B-17 SCID mouse model assessed as tumor growth inhibition at 10 mg/kg, ig for 18 days measured twice a week relative to control; assay type: functional; details: NCI-H1975, po, 432 h, read-out: TGI
Procedure, shortened: (§1)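 H1975 s.c. xenografts (5 × 10^6 cells) were grown in C.B-17 SCID mice and randomized at 100-150 mm3 (n = 9). Mice were dosed intragastrically once daily for 18 days against a PBS control. TGI% = (TWcontrol − TWtreatment)/TWcontrol × 100, where TW is the mean tumor weight on day 18.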

[5] = molecular target: Receptor-type tyrosine-protein kinase FLT3 (Homo sapiens) (UniProt P36888); assay: Inhibition of FLT3 (unknown origin) at 1 uM relative to control
[6] = molecular target: CDK2/Cyclin A2 (Homo sapiens) (UniProt P24941+P20248); assay: Inhibition of CDK2/cyclin A (unknown origin) at 1 uM relative to control; assay type: protein-complex assay
[7] = molecular target: Serine/threonine-protein kinase Chk1 (Homo sapiens) (UniProt O14757); assay: Inhibition of CHEK1 (unknown origin) at 1 uM relative to control
[8] = molecular target: Fibroblast growth factor receptor 3 (Homo sapiens) (UniProt P22607); assay: Inhibition of FGFR3 (unknown origin) at 1 uM relative to control
[9] = Intrinsic clearance in monkey liver microsomes; assay type: ADME, Macaca mulatta, microsome; details: rhesus monkey, read-out: CLH
[10] = Half life in rat liver microsomes; assay type: ADME, microsome
[11] = molecular target: Tyrosine-protein kinase BTK (Homo sapiens) (UniProt Q06187); assay: Inhibition of BTK (unknown origin) at 1 uM relative to control
[12] = molecular target: Insulin receptor-related protein (Homo sapiens) (UniProt P14616); assay: Inhibition of INSRR (unknown origin) at 1 uM relative to control
[13] = molecular target: Serine/threonine-protein kinase B-raf (Homo sapiens) (UniProt P15056); assay: Inhibition of BRAF (unknown origin) at 1 uM relative to control
NCI-H1975 [14] = assay: In vivo anti tumor activity against human NCI-H1975 cells xenografted in nude C.B-17 SCID mouse model assessed as relative tumor volume at 20 mg/kg, ig for 18 days measured twice a week relative to control; assay type: functional
Procedure, shortened: (§2)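 C.B-17 SCID mice received s.c. inoculation of 5 × 10^6 H1975 cells. At 100-150 mm3 they were randomized (n = 9 per group) and dosed intragastrically once daily for 18 days, with PBS as the control. Tumors were measured by caliper twice weekly, with V = length × width²/2. RTV = V/V0, and T/C% = treated mean RTV / control mean RTV × 100.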

NCI-H1975 [15] = assay: In vivo anti tumor activity against human NCI-H1975 cells xenografted in nude C.B-17 SCID mouse model assessed as tumor growth inhibition at 20 mg/kg, ig for 18 days measured twice a week relative to control; assay type: functional; details: NCI-H1975, po, 432 h, read-out: TGI; procedure, shortened: as §1
[16] = Tmax in Sprague-Dawley rat at 10 mg/kg, po administered via gavage by LC-MS/MS analysis; assay type: ADME, organism-based; details: in vivo
Procedure, shortened: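 Male Sprague-Dawley rats (200-240 g) received 1 mg/kg by tail-vein injection in 2% DMSO, 20% PEG400 and 78% buffered saline, or 10 mg/kg by oral gavage in 0.5% methylcellulose. Orbital sinus blood was drawn into heparinized tubes at 2, 5, 15 and 30 min and at 1, 2, 4, 8, 12 and 24 h, then centrifuged. Plasma was measured by LC/MS/MS in SRM mode, with non-compartmental analysis.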

[17] = molecular target: Mast/stem cell growth factor receptor Kit (Homo sapiens) (UniProt P10721); assay: Inhibition of KIT (unknown origin) at 1 uM relative to control
[18] = AUC (0 to infinity) in Sprague-Dawley rat at 10 mg/kg, po administered via gavage by LC-MS/MS analysis; assay type: ADME, organism-based; set-up: dose 10 mg/kg, route oral, time infinity; details: in vivo
[19] = molecular target: Non-receptor tyrosine-protein kinase TYK2 (Homo sapiens) (UniProt P29597); assay: Inhibition of TYK2 (unknown origin) at 1 uM relative to control
[20] = molecular target: Tyrosine-protein kinase Fyn (Homo sapiens) (UniProt P06241); assay: Inhibition of FYN (unknown origin) at 1 uM relative to control
[21] = AUC (0 to 24 hrs) in Sprague-Dawley rat at 1 mg/kg, iv by LC-MS/MS analysis; assay type: ADME, organism-based; set-up: time < 24 hr, dose 1 mg/kg, route intravenous; details: in vivo
[22] = molecular target: Cyclin-dependent kinase 5/CDK5 activator 1 (Homo sapiens) (UniProt Q00535+Q15078); assay: Inhibition of CDK5/p35 (unknown origin) at 1 uM relative to control; assay type: protein-complex assay
[23] = molecular target: Glycogen synthase kinase-3 beta (Homo sapiens) (UniProt P49841); assay: Inhibition of GSK3B (unknown origin) at 1 uM relative to control
NCI-H1975 [24] = assay: In vivo anti tumor activity against human NCI-H1975 cells xenografted in nude C.B-17 SCID mouse model assessed as relative tumor volume at 10 mg/kg, ig for 18 days measured twice a week relative to control; assay type: functional; procedure, shortened: as §2
HCC827 = assay: Antiproliferative activity against human HCC827 cells harboring EGFR E746-A750 deletion mutant; assay type: functional, cell-based
[25] = molecular target: Casein kinase I isoform epsilon (Homo sapiens) (UniProt P49674); assay: Inhibition of CSNK1E (unknown origin) at 1 uM relative to control
[26] = molecular target: Tyrosine-protein kinase Blk (Homo sapiens) (UniProt P51451); assay: Inhibition of BLK (unknown origin) at 1 uM relative to control
Mus musculus = assay: Toxicity in nude C.B-17 SCID mouse model xenografted with human NCI-H1975 cells assessed as loss of body weight at 5 to 20 mg/kg, ig for 18 days; assay type: organism-based; details: in vivo, po, 432 h
Procedure, shortened: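 H1975 xenografts were set up by subcutaneous inoculation of 5 × 10^6 cells into C.B-17 SCID mice. At a mean tumor volume of 100-150 mm3, mice were randomized into groups of n = 9. They were dosed intragastrically once daily for 18 days at 5, 10 or 20 mg/kg, given as 0.1 mL/10 g body weight. The control group received PBS, and tumors were caliper-measured twice weekly.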

[27] = molecular target: Platelet-derived growth factor receptor alpha (Homo sapiens) (UniProt P16234); assay: Inhibition of PDGFRA (unknown origin) at 1 uM relative to control
[28] = molecular target: Mitogen-activated protein kinase kinase kinase 9 (Homo sapiens) (UniProt P80192); assay: Inhibition of MAP3K9 (unknown origin) at 1 uM relative to control
[29] = molecular target: Ephrin type-B receptor 2 (Homo sapiens) (UniProt P29323); assay: Inhibition of EPHB2 (unknown origin) at 1 uM relative to control
[30] = molecular target: Hepatocyte growth factor receptor (Homo sapiens) (UniProt P08581); assay: Inhibition of MET (cMet) (unknown origin) at 1 uM relative to control
Sequence of Hepatocyte growth factor receptor (Homo sapiens) (P08581 whole entry): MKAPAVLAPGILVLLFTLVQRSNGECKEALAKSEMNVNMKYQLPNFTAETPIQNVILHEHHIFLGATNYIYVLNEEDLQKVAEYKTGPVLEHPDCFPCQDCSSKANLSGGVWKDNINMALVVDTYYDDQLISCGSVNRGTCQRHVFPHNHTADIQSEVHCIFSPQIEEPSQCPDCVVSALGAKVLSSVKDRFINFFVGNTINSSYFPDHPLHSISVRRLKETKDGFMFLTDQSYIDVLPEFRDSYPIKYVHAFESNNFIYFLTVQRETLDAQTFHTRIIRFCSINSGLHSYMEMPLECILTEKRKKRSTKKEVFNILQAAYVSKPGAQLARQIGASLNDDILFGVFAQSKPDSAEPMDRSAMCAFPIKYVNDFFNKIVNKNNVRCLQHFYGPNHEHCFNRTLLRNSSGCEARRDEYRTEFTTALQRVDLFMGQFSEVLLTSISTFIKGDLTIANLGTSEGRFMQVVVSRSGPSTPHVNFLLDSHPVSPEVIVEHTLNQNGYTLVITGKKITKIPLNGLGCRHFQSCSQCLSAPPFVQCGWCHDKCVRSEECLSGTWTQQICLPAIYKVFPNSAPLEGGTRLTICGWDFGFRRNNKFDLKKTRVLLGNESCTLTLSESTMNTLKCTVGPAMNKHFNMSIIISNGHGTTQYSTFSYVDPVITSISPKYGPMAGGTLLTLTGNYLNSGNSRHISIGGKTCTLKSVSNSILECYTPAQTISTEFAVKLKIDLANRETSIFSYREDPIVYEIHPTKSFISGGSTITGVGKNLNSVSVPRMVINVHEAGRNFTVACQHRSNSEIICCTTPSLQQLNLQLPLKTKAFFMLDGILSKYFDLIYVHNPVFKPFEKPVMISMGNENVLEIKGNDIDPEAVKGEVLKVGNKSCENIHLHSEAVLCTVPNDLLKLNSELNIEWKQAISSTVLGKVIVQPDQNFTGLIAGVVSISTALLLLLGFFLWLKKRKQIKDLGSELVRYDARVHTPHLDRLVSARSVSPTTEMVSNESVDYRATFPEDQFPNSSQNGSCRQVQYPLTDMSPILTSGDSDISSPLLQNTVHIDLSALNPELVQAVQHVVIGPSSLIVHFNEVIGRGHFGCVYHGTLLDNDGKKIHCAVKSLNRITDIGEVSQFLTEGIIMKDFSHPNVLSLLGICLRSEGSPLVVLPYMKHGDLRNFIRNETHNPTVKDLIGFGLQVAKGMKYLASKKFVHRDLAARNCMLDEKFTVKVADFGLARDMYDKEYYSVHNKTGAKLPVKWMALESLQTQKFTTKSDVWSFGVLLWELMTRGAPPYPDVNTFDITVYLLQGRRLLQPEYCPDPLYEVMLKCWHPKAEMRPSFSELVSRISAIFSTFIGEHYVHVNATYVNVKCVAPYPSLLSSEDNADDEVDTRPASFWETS

Sequence of Platelet-derived growth factor receptor alpha (Homo sapiens) (P16234 whole entry): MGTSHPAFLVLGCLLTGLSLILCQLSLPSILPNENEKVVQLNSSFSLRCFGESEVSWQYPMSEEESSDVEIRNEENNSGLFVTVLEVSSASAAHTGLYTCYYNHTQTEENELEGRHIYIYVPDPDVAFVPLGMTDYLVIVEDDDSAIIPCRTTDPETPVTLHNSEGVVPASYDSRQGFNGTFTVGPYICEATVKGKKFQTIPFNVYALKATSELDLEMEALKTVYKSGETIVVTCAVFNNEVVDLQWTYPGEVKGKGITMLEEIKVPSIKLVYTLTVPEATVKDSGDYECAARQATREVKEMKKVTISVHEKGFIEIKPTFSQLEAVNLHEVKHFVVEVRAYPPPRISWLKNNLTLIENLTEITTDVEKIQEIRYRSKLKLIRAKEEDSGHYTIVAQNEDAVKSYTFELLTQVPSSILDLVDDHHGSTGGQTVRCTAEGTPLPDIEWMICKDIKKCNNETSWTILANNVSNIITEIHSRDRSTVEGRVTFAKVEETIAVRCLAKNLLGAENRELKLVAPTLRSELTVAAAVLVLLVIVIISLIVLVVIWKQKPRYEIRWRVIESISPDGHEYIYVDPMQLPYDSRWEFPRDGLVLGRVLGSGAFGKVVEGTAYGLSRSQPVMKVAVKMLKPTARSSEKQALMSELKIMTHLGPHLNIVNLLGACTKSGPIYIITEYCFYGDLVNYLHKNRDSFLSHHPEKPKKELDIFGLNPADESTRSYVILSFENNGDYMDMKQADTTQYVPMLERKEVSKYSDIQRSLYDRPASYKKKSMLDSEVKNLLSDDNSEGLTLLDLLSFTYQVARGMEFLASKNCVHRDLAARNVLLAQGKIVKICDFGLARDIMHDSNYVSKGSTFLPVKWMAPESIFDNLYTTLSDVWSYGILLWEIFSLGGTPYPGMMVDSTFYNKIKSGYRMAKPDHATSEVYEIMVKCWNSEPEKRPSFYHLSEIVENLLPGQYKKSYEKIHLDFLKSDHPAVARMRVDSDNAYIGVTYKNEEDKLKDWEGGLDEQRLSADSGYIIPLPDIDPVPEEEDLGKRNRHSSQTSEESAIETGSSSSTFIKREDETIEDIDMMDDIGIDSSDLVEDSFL
Sequence of Receptor-type tyrosine-protein kinase FLT3 (Homo sapiens) (P36888 whole entry): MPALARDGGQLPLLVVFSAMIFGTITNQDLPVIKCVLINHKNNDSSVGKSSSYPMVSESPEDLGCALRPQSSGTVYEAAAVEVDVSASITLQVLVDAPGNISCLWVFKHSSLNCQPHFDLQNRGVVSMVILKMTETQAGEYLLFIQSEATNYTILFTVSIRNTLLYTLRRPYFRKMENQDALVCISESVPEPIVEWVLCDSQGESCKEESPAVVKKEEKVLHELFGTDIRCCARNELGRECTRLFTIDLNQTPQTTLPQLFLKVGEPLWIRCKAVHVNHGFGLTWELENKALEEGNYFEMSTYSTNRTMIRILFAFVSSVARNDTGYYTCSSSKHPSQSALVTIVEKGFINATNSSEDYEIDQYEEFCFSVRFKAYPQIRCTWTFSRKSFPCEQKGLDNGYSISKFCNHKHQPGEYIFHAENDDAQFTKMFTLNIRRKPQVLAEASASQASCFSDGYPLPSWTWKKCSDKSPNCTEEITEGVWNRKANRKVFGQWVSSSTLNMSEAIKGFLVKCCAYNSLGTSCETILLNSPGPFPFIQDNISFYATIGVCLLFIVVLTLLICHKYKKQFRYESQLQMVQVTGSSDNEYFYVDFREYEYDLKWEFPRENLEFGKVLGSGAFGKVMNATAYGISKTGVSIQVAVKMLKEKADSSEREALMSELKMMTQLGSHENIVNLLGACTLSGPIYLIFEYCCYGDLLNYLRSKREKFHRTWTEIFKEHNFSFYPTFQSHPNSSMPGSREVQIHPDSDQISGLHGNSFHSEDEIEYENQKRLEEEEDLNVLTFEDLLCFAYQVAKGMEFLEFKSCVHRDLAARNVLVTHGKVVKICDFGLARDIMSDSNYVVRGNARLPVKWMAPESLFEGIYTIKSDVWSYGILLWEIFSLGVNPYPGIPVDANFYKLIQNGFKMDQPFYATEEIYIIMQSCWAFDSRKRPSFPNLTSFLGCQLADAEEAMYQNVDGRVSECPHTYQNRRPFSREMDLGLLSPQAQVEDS
Sequence of Serine/threonine-protein kinase B-raf (Homo sapiens) (P15056 whole entry): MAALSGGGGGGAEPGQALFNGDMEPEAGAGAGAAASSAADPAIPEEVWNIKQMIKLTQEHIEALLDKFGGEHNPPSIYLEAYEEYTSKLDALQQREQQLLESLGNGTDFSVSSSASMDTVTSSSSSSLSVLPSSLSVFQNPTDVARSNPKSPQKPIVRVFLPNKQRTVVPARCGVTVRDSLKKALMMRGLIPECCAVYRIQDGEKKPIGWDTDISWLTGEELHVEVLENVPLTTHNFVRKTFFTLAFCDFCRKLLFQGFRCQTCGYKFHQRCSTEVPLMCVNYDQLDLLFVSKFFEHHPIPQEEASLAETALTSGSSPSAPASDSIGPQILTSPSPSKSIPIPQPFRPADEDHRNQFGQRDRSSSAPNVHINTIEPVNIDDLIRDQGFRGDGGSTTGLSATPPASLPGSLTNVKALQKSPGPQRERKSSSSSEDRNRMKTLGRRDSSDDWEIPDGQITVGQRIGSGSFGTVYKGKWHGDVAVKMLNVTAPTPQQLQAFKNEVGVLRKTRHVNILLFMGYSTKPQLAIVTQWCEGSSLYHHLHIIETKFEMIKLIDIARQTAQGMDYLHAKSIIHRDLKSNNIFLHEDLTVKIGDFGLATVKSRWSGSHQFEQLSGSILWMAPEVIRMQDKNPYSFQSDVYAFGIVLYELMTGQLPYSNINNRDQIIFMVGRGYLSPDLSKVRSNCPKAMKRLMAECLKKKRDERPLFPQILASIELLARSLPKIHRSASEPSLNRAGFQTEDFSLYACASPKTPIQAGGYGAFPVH
Sequence of Tyrosine-protein kinase Fyn (Homo sapiens) (P06241 2-537 limits assumed): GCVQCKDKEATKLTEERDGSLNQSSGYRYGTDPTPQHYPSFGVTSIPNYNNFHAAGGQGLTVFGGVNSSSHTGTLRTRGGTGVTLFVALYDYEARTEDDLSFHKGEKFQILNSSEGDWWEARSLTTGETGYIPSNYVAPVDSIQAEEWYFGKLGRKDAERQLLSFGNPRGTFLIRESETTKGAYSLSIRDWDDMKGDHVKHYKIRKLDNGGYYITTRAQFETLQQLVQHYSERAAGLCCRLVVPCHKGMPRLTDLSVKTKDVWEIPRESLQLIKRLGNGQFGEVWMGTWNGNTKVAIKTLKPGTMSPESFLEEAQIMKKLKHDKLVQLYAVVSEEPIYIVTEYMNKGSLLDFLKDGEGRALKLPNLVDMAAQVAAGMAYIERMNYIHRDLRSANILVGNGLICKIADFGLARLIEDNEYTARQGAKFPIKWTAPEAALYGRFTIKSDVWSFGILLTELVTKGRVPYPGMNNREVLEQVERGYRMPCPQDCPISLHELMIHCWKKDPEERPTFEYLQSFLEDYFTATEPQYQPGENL

For `C=CC(=O)Nc1cc(Nc2nccc(-c3cn4c5c(cccc35)CCC4)n2)c(OC)cc1N(C)CCN(C)C`, which inhibition [1] is on record?
Its inhibition is -10%.

What about the CLint scaled [2] of the same molecule?
Its CLint scaled is 457 mL/min/kg.

What about the inhibition [3] of the same molecule?
Its inhibition is 0%.

And the inhibition in vivo at 10 mg/kg (NCI-H1975 [4])?
The inhibition in vivo at 10 mg/kg was 83.5%.

And the inhibition [5]?
The inhibition was 56%.

And the inhibition [6]?
Its inhibition is 7%.

And the inhibition [7]?
Its inhibition is -6%.

What about the inhibition [8] of the same molecule?
Its inhibition is 9%.

What about the CLint scaled [9] of the same molecule?
Its CLint scaled is 64.8 mL/min/kg.

And the half-life [10]?
Its half-life is 0.77 h.

And the inhibition [11]?
Its inhibition is 48%.

And the inhibition [12]?
The inhibition was 39%.

What about the inhibition [13] of the same molecule?
The inhibition was 20%.

And the T/C (NCI-H1975 [14])?
Its T/C is 12.1%.

And the inhibition in vivo at 20 mg/kg (NCI-H1975 [15])?
Its inhibition in vivo at 20 mg/kg is 96.3%.

What about the Tmax [16] of the same molecule?
The Tmax was 3.3 h.

What about the inhibition [17] of the same molecule?
Its inhibition is 5%.

What about the AUC(0-inf) [18] of the same molecule?
The AUC(0-inf) was 1020 ng·h/mL.

And the inhibition [19]?
The inhibition was 14%.

What about the inhibition [20] of the same molecule?
The inhibition was 7%.

What about the AUC(0-t) at 24 h [21] of the same molecule?
The AUC(0-t) at 24 h was 190 ng·h/mL.

And the inhibition [22]?
The inhibition was 1%.

What about the inhibition [23] of the same molecule?
The inhibition was 7%.

What about the T/C (NCI-H1975 [24]) of the same molecule?
The T/C was 25.7%.

What about the IC50 (HCC827) of the same molecule?
Its IC50 is 109 nM.

And the inhibition [25]?
The inhibition was 3%.

And the inhibition [26]?
Its inhibition is 85%.

What about the Activity (Mus musculus) of the same molecule?
Its Activity is “Non-Toxic”.

What about the inhibition [27] of the same molecule?
The inhibition was 13%.

And the inhibition [28]?
Its inhibition is 87%.

And the inhibition [29]?
Its inhibition is 6%.

And the inhibition [30]?
Its inhibition is -2%.
